Experiments:
[1] = molecular target: Glutamate dehydrogenase 1, mitochondrial (Bos taurus, UniProt P00366); assay: Inhibition constant against mammalian glutamate dehydrogenase (GDH)
Method in brief: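 Bovine liver GDH in 0.1 M sodium phosphate, pH 7.0, with 10 μM EDTA. NAD is the variable substrate. Rates are followed as the increase in A340 from NADH formation (ε 6.22 mM-1 cm-1). Ki is taken from Lineweaver-Burk plots by linear regression. At least duplicate runs.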

[2] = Apparent inhibition constant against mammalian malate dehydrogenase (MDH)
Method in brief: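 LDH and MDH: 0.05 M Tris-HCl, pH 9.0. NAD is the variable substrate. Rates come from the rise in A340 as NADH forms (ε 6.22 mM-1 cm-1). Ki is estimated from Lineweaver-Burk plots by linear regression of slope and intercept. Assays run at least in duplicate.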

Glutamate dehydrogenase 1, mitochondrial, sequence (P00366 whole entry): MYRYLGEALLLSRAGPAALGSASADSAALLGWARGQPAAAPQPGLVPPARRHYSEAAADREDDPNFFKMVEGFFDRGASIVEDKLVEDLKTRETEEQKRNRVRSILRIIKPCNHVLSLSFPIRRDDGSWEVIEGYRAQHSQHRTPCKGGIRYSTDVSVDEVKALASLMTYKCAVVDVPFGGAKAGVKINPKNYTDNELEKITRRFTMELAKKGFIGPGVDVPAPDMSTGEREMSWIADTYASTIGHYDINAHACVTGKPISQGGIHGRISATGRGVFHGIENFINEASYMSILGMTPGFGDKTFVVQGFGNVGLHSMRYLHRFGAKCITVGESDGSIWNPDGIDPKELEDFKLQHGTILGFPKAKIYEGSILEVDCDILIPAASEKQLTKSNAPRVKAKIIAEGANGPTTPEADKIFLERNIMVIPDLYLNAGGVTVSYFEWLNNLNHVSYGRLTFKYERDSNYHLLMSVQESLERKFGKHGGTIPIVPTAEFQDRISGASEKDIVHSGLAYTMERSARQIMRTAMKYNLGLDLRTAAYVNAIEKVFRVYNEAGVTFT

| Ki [1] | Ki [2] | SMILES |
| --- | --- | --- |
| 50 µM |  | NC(=O)c1cccc([C@@H]2O[C@H](COP(=O)(O)OP(=O)(O)OC[C@H]3O[C@@H](n4cnc5c(N)ncnc54)[C@H](O)[C@@H]3O)[C@@H](O)[C@H]2O)n1 |
| 3.4 µM |  | NC(=O)C1=CN(C2OC(COP(=O)(O)OP(=O)(O)OC[C@H]3O[C@@H](n4cnc5c(N)ncnc54)[C@H](O)[C@@H]3O)[C@H](O)[C@@H]2O)C=CC1 (stereo partly drawn) |
|  | 410 µM | NC(=O)c1cncc([C@@H]2O[C@H](COP(=O)(O)OP(=O)(O)OC[C@H]3O[C@@H](n4cnc5c(N)ncnc54)[C@H](O)[C@@H]3O)[C@@H](O)[C@H]2O)c1 |
